Calls of active or inactive are those of the source. The rule behind the calls is not given here.
How the values were obtained:
T47D = assay: Antiproliferative activity against human T47D cells harboring PI3KCA H1047R mutant after 72 hrs by MTT assay; format: functional, cell-based
[1] = molecular target: PI3-kinase p110-alpha/p85-alpha (Homo sapiens, UniProt P42336); assay: Inhibition of recombinant human full length N-terminal His-tagged p110alpha/p85alpha expressed in baculovirus expression system using PIP2 as substrate measured after 1 hr by Alexa633 Tracer-based fluorescence polarization assay
Sequence of PI3-kinase p110-alpha/p85-alpha (P27986 whole entry): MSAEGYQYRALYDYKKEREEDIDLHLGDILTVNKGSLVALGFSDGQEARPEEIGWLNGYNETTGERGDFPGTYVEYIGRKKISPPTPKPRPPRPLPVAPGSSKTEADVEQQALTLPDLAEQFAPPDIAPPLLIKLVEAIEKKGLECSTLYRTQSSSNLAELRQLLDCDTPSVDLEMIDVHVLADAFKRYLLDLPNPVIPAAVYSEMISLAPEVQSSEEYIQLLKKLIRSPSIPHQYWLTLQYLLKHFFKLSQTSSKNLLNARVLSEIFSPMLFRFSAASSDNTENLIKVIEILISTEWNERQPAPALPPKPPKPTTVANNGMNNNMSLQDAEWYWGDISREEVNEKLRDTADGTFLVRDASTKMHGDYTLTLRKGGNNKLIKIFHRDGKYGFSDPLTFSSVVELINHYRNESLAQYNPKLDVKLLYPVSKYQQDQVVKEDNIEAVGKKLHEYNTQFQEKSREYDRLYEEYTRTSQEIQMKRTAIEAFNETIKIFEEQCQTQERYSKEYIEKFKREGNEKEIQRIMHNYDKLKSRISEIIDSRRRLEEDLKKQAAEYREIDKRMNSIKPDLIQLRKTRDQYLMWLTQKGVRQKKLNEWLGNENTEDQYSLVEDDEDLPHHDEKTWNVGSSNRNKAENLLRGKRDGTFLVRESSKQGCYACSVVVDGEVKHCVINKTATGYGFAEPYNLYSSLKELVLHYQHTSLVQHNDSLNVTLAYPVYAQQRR
Sequence of PI3-kinase p110-alpha/p85-alpha (P42336 whole entry): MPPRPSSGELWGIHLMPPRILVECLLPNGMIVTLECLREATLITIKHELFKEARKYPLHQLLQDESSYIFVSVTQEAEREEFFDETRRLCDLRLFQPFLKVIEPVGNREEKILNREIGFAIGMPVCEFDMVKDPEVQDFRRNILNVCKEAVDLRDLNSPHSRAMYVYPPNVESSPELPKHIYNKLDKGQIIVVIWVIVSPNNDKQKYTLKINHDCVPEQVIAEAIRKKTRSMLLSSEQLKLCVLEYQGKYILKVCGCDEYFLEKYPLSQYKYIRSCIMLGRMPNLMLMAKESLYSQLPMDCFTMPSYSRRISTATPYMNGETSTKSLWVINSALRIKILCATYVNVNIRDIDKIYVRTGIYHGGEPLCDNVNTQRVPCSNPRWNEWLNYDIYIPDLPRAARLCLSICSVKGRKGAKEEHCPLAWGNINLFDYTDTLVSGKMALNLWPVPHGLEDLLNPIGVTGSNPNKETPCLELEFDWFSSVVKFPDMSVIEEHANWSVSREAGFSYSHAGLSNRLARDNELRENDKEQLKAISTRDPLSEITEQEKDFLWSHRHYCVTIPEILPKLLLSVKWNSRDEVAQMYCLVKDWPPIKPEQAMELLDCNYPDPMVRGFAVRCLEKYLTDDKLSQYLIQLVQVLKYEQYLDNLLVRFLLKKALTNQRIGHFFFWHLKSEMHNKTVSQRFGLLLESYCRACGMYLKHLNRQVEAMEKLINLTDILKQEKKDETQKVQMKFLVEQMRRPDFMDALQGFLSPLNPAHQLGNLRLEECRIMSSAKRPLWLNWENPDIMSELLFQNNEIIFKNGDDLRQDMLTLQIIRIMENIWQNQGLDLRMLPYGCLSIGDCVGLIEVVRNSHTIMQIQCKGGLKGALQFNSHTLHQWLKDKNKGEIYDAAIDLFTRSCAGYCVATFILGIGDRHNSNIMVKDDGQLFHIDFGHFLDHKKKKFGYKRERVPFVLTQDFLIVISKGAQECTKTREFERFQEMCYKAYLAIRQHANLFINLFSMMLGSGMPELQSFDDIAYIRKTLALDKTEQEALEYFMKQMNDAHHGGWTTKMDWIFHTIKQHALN
Method in brief: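 PI3Kα enzyme inhibition; IC50 is the mean of duplicate measurements.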

[2] = Inhibition of PI3K in human PC3 cells assessed as reduction in AKT phosphorylation at Ser473 measured after 2 hrs by fluorescence assay; format: cell-based; conditions: PC-3, 2 h
MCF7 = assay: Antiproliferative activity against human MCF7 cells harboring PIK3CA E545K mutant after 72 hrs by MTT assay; format: functional, cell-based; conditions: MCF7, 72 h
[3] = molecular target: Serine/threonine-protein kinase ATR (Homo sapiens) (UniProt Q13535); assay: Inhibition of ATR in human HT-29 cells assessed as reduction in camptothecin-induced Chk1 phosphorylation at Ser345 residue up to 10 uM pretreated for 1 hr followed by camptothecin addition; format: cell-based
Sequence of Serine/threonine-protein kinase ATR (Homo sapiens) (Q13535 whole entry, looked up): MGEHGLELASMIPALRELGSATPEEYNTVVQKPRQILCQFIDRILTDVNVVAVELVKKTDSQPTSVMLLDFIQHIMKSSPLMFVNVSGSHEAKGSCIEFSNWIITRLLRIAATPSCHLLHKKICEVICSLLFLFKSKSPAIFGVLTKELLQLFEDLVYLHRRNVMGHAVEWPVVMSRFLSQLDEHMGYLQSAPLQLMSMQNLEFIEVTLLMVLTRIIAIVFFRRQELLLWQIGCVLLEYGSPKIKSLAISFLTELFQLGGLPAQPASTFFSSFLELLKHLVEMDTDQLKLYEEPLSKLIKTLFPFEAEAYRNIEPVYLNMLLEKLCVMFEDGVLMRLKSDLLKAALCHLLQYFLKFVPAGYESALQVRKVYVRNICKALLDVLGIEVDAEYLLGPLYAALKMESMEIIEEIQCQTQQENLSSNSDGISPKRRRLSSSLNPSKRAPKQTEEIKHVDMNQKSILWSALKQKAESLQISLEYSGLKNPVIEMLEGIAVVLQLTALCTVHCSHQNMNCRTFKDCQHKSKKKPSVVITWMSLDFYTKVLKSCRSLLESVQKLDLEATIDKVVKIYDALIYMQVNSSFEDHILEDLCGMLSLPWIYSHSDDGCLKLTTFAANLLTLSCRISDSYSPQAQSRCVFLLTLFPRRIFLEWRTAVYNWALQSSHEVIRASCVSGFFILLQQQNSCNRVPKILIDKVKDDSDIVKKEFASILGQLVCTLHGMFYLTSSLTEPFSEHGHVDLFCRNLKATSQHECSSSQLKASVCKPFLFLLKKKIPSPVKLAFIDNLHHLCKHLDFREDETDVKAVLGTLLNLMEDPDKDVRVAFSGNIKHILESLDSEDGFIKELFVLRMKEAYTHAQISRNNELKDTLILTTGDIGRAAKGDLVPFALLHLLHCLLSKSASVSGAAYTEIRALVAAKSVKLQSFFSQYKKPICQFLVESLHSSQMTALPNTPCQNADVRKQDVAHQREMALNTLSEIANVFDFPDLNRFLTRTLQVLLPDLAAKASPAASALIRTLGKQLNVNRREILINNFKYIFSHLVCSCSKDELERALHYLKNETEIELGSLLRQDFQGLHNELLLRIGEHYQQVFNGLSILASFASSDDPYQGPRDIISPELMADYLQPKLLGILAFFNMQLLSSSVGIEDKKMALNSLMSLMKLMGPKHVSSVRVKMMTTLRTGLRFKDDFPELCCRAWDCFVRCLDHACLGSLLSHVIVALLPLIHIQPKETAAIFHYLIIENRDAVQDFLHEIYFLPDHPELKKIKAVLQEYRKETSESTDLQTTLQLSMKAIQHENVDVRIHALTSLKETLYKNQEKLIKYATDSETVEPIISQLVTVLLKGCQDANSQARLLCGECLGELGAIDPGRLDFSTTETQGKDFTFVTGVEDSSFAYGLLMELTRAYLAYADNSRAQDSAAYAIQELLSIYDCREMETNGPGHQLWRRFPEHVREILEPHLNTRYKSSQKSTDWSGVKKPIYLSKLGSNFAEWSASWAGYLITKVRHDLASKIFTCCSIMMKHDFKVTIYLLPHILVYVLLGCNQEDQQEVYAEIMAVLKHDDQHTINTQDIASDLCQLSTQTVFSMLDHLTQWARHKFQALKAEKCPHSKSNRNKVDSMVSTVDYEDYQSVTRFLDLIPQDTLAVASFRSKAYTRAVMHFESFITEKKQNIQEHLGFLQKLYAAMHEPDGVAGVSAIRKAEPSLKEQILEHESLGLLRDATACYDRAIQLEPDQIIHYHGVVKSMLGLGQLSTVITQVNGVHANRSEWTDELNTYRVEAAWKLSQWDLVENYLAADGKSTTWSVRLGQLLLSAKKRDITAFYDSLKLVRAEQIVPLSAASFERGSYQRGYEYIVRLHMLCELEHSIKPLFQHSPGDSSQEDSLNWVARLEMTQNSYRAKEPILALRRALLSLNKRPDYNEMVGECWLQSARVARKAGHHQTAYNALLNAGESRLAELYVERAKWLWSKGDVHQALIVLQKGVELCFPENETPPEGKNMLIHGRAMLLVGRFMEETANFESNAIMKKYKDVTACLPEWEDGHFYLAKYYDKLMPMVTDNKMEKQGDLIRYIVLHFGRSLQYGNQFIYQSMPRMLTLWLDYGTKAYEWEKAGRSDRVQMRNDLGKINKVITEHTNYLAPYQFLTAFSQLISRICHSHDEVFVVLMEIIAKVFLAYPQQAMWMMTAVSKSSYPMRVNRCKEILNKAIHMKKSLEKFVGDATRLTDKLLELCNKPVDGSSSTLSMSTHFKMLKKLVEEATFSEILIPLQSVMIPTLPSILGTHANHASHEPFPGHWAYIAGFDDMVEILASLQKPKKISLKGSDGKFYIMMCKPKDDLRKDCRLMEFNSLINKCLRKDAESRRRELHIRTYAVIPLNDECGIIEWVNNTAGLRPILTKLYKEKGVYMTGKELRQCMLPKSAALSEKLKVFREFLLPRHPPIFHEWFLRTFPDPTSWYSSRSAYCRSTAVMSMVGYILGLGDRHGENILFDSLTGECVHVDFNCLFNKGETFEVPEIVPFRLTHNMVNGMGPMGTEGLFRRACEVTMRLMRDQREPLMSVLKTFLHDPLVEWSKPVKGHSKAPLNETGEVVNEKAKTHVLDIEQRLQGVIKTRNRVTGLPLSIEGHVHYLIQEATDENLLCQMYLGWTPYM
Method in brief: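 HT-29 cells were pretreated with compound for 1 h, then exposed to camptothecin to induce DNA damage. ATR activity was read as phosphorylation of its substrate Chk1, with total Chk1 and β-actin as internal controls. […] served as reference inhibitor.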

[4] = molecular target: Serine/threonine-protein kinase mTOR (Homo sapiens, UniProt P42345); assay: Inhibition of recombinant human GST-tagged mTOR catalytic domain (1360 to 2549 residues) expressed in baculovirus expression system using GFP-4EBP1 as substrate measured after 1 hr by Lathascreen method
[5] = Intrinsic clearance in human liver microsomes at […] pretreated up to 45 mins followed by NADPH addition and measured by LC-MS/MS analysis; format: ADME, microsome; conditions: read-out: CLH
[6] = Intrinsic clearance in mouse liver microsomes at […] pretreated up to 45 mins followed by NADPH addition and measured by LC-MS/MS analysis; format: ADME, microsome; conditions: read-out: CLH
HT-29 [7] = assay: Cell cycle arrest in human HT-29 cells assessed as accumulation at G2/M phase at 0.111 to 3 uM after 24 hrs by propidium iodide staining based flow cytometry; format: functional
HUVEC = assay: Cytotoxicity against HUVEC after 72 hrs by MTT assay; format: cell-based; conditions: Homo sapiens
HT-29 [8] = assay: Antitumor activity against human HT-29 cells harboring PIK3CA P449T mutant xenografted in Balb/c nu/nu mouse assessed as tumor growth inhibition at 15 mg/kg, po administered daily via gavage for 27 days relative to control; format: functional; conditions: HT-29, po, 648 h, read-out: TGI
Method in brief: (§1)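 Balb/c nu/nu mice carrying HT-29 xenografts were dosed by daily oral gavage for 27 days, starting when mean tumor size was about 240 mm³; vehicle group as control. Tumor volume estimated over time, and TGI calculated after 27 days. Mean ± SEM, n = 6. Dunnett's multiple comparison test.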

HT-29 [9] = assay: Antitumor activity against human HT-29 cells harboring PIK3CA P449T mutant xenografted in Balb/c nu/nu mouse assessed as tumor growth inhibition at 30 mg/kg, po administered daily via gavage for 27 days relative to control; format: functional; conditions: HT-29, po, 648 h, read-out: TGI; method in brief: as §1
Mus musculus = assay: Toxicity in Balb/c nu/nu mouse xenografted with human HT-29 cells harboring PIK3CA P449T mutant assessed as body weight loss at 60 mg/kg, po administered daily via gavage for 10 days relative to control; conditions: in vivo, 240 h
PI3K p110 beta/p85 alpha = PI3K p110 beta/p85 alpha (Homo sapiens, UniProt P42338); assay: Inhibition of recombinant human full-length N-terminal His6-tagged p110beta/recombinant human full length p85alpha expressed in baculovirus infected Sf21 insect cells using PIP2 as substrate measured after 1 hr by Alexa633 Tracer-based fluorescence polarization assay
[10] = molecular target: PI3-kinase p110-delta/p85-alpha (Homo sapiens, UniProt O00329); assay: Inhibition of recombinant human full-length N-terminal His6-tagged p110delta/recombinant human full length p85alpha expressed in baculovirus infected Sf21 insect cells using PIP2 as substrate measured after 1 hr by Alexa633 Tracer-based fluorescence polarization assay

| SMILES | IC50 (T47D) [nM] | IC50 [1] [nM] | IC50 [2] [nM] | IC50 (MCF7) [nM] | other results |
| --- | --- | --- | --- | --- | --- |
| CS(=O)(=O)C1(c2cc(-c3cnc(N)cc3C(F)(F)F)nc(N3CCOCC3)n2)CCC1 | 138 | 15 | 248 | 134 |  |
| CS(=O)(=O)Cc1cc(-c2cnc(N)cc2C(F)(F)F)nc(N2CCOCC2)n1 | 1670 |  | 3010 | 1510 | inhibition [3]: inactive; IC50 [4]: 14000 nM |
| C[C@H]1COCCN1c1nc(-c2cnc(N)cc2F)cc(C(C)(C)S(C)(=O)=O)n1 | 33 | 20 | 121 | 15 | CLint scaled [5]: 5 to 16 mL/min/kg; CLint scaled [6]: 40 to 140 mL/min/kg |
| CS(=O)(=O)C(F)(F)c1cc(-c2cnc(N)cc2C(F)(F)F)nc(N2CCOCC2)n1 | 513 | 25 | 846 | 408 |  |
| Nc1cc(C(F)(F)F)c(-c2cc(C3(S(=O)(=O)c4ccccc4F)CC3)nc(N3CCOCC3)n2)cn1 | 129 | 7 | 367 | 184 |  |
| CC(C)(c1cc(-c2cnc(N)cc2C(F)(F)F)nc(N2CCOCC2)n1)S(=O)(=O)c1ccccc1 | 478 | 9 | 1550 | 897 |  |
| Nc1cc(C(F)(F)F)c(-c2cc(N3CCOCC3)nc(N3CCOCC3)n2)cn1 [BUPARLISIB] | 286 |  | 365 | 206 | Activity (HT-29 [7]): Active; CLint scaled [5]: 10.9 mL/min/kg; IC50 (HUVEC): 886 nM; CLint scaled [6]: 151 mL/min/kg; inhibition in vivo at 15 mg/kg (HT-29 [8]): 39.4%; inhibition [3]: inactive; inhibition in vivo at 30 mg/kg (HT-29 [9]): 55.7%; Activity (Mus musculus): > 25% |
| CC(C)S(=O)(=O)C1(c2cc(-c3cnc(N)cc3C(F)(F)F)nc(N3CCOCC3)n2)CC1 | 160 | 58 | 430 | 437 |  |
| CS(=O)(=O)C1(c2cc(-c3cnc(N)cc3C(F)(F)F)nc(N3CCOCC3)n2)CCCCC1 |  | 321 |  |  |  |
| C[C@@H]1COCCN1c1nc(-c2cnc(N)cc2C(F)(F)F)cc(C2(S(C)(=O)=O)CC2)n1 |  | 223 |  |  |  |
| Nc1cc(C(F)(F)F)c(-c2cc(C3(S(=O)(=O)c4cccc(F)c4)CC3)nc(N3CCOCC3)n2)cn1 | 242 | 14 | 606 | 286 |  |
| CC(C)(c1cc(-c2cnc(N)cc2F)nc(N2CCOCC2)n1)S(C)(=O)=O | 123 | 66 | 215 | 104 | CLint scaled [5]: 5 to 16 mL/min/kg; CLint scaled [6]: 40 to 140 mL/min/kg |
| CS(=O)(=O)C(F)c1cc(-c2cnc(N)cc2C(F)(F)F)nc(N2CCOCC2)n1 (configuration not stated) | 1160 | 56 | 2450 | 1140 |  |
| CC(C)(c1cc(-c2cnc(N)cc2C(F)(F)F)nc(N2CCOCC2)n1)S(C)(=O)=O | 58 |  | 312 | 224 |  |
| Nc1cc(C(F)(F)F)c(-c2cc(C3(S(=O)(=O)c4ccc(F)cc4)CC3)nc(N3CCOCC3)n2)cn1 | 619 | 57 | 1280 | 572 |  |
| C[C@H]1COCCN1c1nc(-c2cnc(N)cc2C(F)(F)F)cc(C2(S(C)(=O)=O)CCCC2)n1 | 139 | 22 | 674 | 159 |  |
| CS(=O)(=O)C1(c2cc(-c3cnc(N)cc3C(F)(F)F)nc(N3CCOCC3)n2)CC1 |  |  |  |  | CLint scaled [5]: 9.86 mL/min/kg; CLint scaled [6]: 185 mL/min/kg; inhibition [3]: inactive; IC50 [4]: 1680 nM |
| C[C@H]1COCCN1c1nc(-c2cnc(N)cc2C(F)(F)F)cc(C(C)(C)S(C)(=O)=O)n1 | 175 |  | 306 | 214 |  |
| C[C@H]1COCCN1c1nc(-c2cnc(N)cc2C(F)(F)F)cc(C2(S(C)(=O)=O)CC2)n1 | 129 | 9 to 16 | 546 | 112 | IC50 (PI3K p110 beta/p85 alpha): 264 nM; IC50 [10]: 197 nM; inhibition [3]: inactive; IC50 [4]: 2120 nM |
| CS(=O)(=O)C1(c2cc(-c3cnc(N)cc3C(F)(F)F)nc(N3CCOCC3)n2)CCCC1 | 218 |  | 384 | 340 |  |
| Nc1cc(C(F)(F)F)c(-c2cc(C3(S(=O)(=O)c4ccccc4)CC3)nc(N3CCOCC3)n2)cn1 | 324 |  | 668 | 513 |  |
| CC(C)C(c1cc(-c2cnc(N)cc2C(F)(F)F)nc(N2CCOCC2)n1)S(C)(=O)=O (configuration not stated) |  | 218 |  |  |  |
| C[C@H]1COCCN1c1nc(-c2cnc(N)cc2C(F)(F)F)cc(C2(S(C)(=O)=O)CCC2)n1 | 93 | 6 | 184 | 78 |  |
| CCS(=O)(=O)C(C)(C)c1cc(-c2cnc(N)cc2C(F)(F)F)nc(N2CCOCC2)n1 | 552 | 40 | 947 | 512 |  |
| CC(C)S(=O)(=O)C(C)(C)c1cc(-c2cnc(N)cc2C(F)(F)F)nc(N2CCOCC2)n1 | 1060 | 65 | 1180 | 599 |  |
| CS(=O)(=O)C1(c2cc(-c3cnc(N)cc3F)nc(N3CCOCC3)n2)CC1 | 62 | 41 | 369 | 27 | CLint scaled [5]: 5 to 16 mL/min/kg; CLint scaled [6]: 40 to 140 mL/min/kg |
| CCS(=O)(=O)C1(c2cc(-c3cnc(N)cc3C(F)(F)F)nc(N3CCOCC3)n2)CC1 | 225 |  | 301 | 295 |  |

Source: ChEMBL document CHEMBL4196123, “Discovery of an Orally Bioavailable Dual PI3K/mTOR Inhibitor Based on Sulfonyl-Substituted Morpholinopyrimidines” (ACS Med Chem Lett, 2018)
